Reference: article PMC4284021 (The Journal of Pharmacy and Pharmacology, 2014)
“And” between values parts separate entries of the source, which are not always exact repeats. Equal entries are not always repeated. Marks after values point to notes of the source that are not given here.

How the values were obtained:
Type in all cases: in vivo, human
[1] = system: apolipoproteins (apo AI, apo AII, apo B, apo E); test: Apolipoprotein concentrations by immunoturbidimetric methods in healthy subjects; conditions: for Apo AI: Mean % change from baseline (90% CI) / Apo AI: Mean % change vs placebo (90 % CI) / Apo AII: Mean % change from baseline (90% CI) / Apo AII: Mean % change vs placebo (90 % CI) / Apo B: Mean % change from baseline (90% CI) / Apo B: Mean % change vs placebo (90 % CI) / Apo E: Mean % change from baseline (90% CI) / Apo E: Mean % change vs placebo (90 % CI) / Ratio of apo B/apo AI: Mean % change from baseline (90% CI) / Ratio of apo B/apo AI: Mean % change vs placebo (90 % CI): day 14
How it was run: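 Healthy adults took placebo or test compound (10, 100, 300, 600 mg) as capsules once daily with a low-fat meal for 14–15 days. Apo AI, AII, B and E were measured by immunoturbidimetry on a Roche Modular analyser. Values are percent change from baseline to Day 14, including all randomized subjects given at least one dose.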

HDL-C and LDL-C = test: Emax model of plasma evacetrapib exposure; conditions: model estimate (90% CI)
How it was run: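 Change from baseline in HDL-C and LDL-C on Day 14 was fitted against steady-state plasma AUC. AUC came from LC/MS/MS and non-compartmental analysis. Model: Emax, the maximal response, and EAUC50, the AUC giving 50% of the maximal response.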

healthy subjects = test: 24-h ambulatory blood pressure monitoring; conditions: for effect on 24-h ambulatory systolic or diastolic blood pressure: 600 mg compared with placebo
How it was run: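 Double-blind crossover cohort (n = 15): placebo or 600 mg/day oral test compound for 14 days, then the other treatment after a 21-day washout. Subjects wore the ambulatory monitor about 12 h before Day 1 baseline. On Day 14, dosing came about 1 h after monitoring began. Readings every 20 min by day, every 30 min at night. The first hour was excluded. Value is mean SBP/DBP over the 24 h after dosing.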

[2] = AUC producing 50% of maximal response
[3] = 600 mg, 24-h ABPM, Day 1 (baseline), mean (90% CI)
[4] = 600 mg/day for 14 days, 24-h ABPM
[5] = 600 mg/day for 14 days, 24-h ABPM, (90% CI)
[6] = 600 mg/day, 24-h ABPM, Day 14, mean (90% CI)

Cc1cc(C)c2c(c1)[C@@H](N(Cc1cc(C(F)(F)F)cc(C(F)(F)F)c1)c1nnn(C)n1)CCCN2C[C@H]1CC[C@H](C(=O)O)CC1 [evacetrapib]
Apo AI: Mean % change from baseline (90% CI) ([1]; 10 mg/day): 3.53 (−2.23, 9.30) %
Apo AI: Mean % change vs placebo (90 % CI) ([1]; 10 mg/day): 15.29 (7.74, 22.84) ^** %
Apo AII: Mean % change from baseline (90% CI) ([1]; 10 mg/day): −1.30 (−5.34, 2.73) %
Apo AII: Mean % change vs placebo (90 % CI) ([1]; 10 mg/day): 4.29 (−0.90, 9.48) %
Apo B: Mean % change from baseline (90% CI) ([1]; 10 mg/day): −8.09 (−13.41, −2.77) %
Apo B: Mean % change vs placebo (90 % CI) ([1]; 10 mg/day): −15.05 (−22.68, −7.43) ^** %
Apo E: Mean % change from baseline (90% CI) ([1]; 10 mg/day): 19.70 (5.10, 34.30) %
Apo E: Mean % change vs placebo (90 % CI) ([1]; 10 mg/day): 8.36 (−2.89, 19.60) %
Ratio of apo B/apo AI: Mean % change from baseline (90% CI) ([1]; 10 mg/day): −6.87 (−12.72, −1.02) %
Ratio of apo B/apo AI: Mean % change vs placebo (90 % CI) ([1]; 10 mg/day): −26.63 (−34.88, −18.38) ^*** %
Apo AI: Mean % change from baseline (90% CI) ([1]; 100 mg/day): 24.61 (20.07, 29.15) %
Apo AI: Mean % change vs placebo (90 % CI) ([1]; 100 mg/day): 36.37 (27.66, 45.08) ^*** %
Apo AII: Mean % change from baseline (90% CI) ([1]; 100 mg/day): 8.85 (4.69, 13.02) %
Apo AII: Mean % change vs placebo (90 % CI) ([1]; 100 mg/day): 14.44 (7.16, 21.72) ^** %
Apo B: Mean % change from baseline (90% CI) ([1]; 100 mg/day): −17.64 (−20.84, −14.43) %
Apo B: Mean % change vs placebo (90 % CI) ([1]; 100 mg/day): −24.60 (−31.28, −17.92) ^*** %
Apo E: Mean % change from baseline (90% CI) ([1]; 100 mg/day): 55.81 (36.13, 75.50) %
Apo E: Mean % change vs placebo (90 % CI) ([1]; 100 mg/day): 44.47 (14.63, 74.30) ^* %
Ratio of apo B/apo AI: Mean % change from baseline (90% CI) ([1]; 100 mg/day): −31.84 (−35.59, −28.09) %
Ratio of apo B/apo AI: Mean % change vs placebo (90 % CI) ([1]; 100 mg/day): −51.60 (−59.36, −43.83) ^*** %
Apo AI: Mean % change from baseline (90% CI) ([1]; 300 mg/day): 28.75 (23.70, 33.80) %
Apo AI: Mean % change vs placebo (90 % CI) ([1]; 300 mg/day): 40.50 (31.66, 49.34) ^*** %
Apo AII: Mean % change from baseline (90% CI) ([1]; 300 mg/day): 11.93 (7.75, 16.10) %
Apo AII: Mean % change vs placebo (90 % CI) ([1]; 300 mg/day): 17.52 (10.86, 24.17) ^*** %
Apo B: Mean % change from baseline (90% CI) ([1]; 300 mg/day): −18.85 (−22.45, −15.25) %
Apo B: Mean % change vs placebo (90 % CI) ([1]; 300 mg/day): −25.81 (−32.59, −19.04) ^*** %
Apo E: Mean % change from baseline (90% CI) ([1]; 300 mg/day): 76.75 (62.23, 91.28) %
Apo E: Mean % change vs placebo (90 % CI) ([1]; 300 mg/day): 65.40 (40.39, 90.42) ^*** %
Ratio of apo B/apo AI: Mean % change from baseline (90% CI) ([1]; 300 mg/day): −35.69 (−39.92, −31.46) %
Ratio of apo B/apo AI: Mean % change vs placebo (90 % CI) ([1]; 300 mg/day): −55.45 (−63.26, −47.63) ^*** %
decrease in apo B ([1]; 600 mg, Day 14, vs placebo): 26% and 26.1%
decrease in apo B/AI ratio ([1]; 600 mg, Day 14, vs placebo): 56.5%
Apo AI: Mean % change from baseline (90% CI) ([1]; 600 mg/day): 29.93 (24.51, 35.35) %
Apo AI: Mean % change vs placebo (90 % CI) ([1]; 600 mg/day): 42% and 41.7% and 41.69 (32.70, 50.67) ^*** %
Apo AII: Mean % change from baseline (90% CI) ([1]; 600 mg/day): 12.91 (8.06, 17.77) %
Apo AII: Mean % change vs placebo (90 % CI) ([1]; 600 mg/day): 18.5% and 18.50 (11.71, 25.29) ^*** %
Apo B: Mean % change from baseline (90% CI) ([1]; 600 mg/day): −19.17 (−22.94, −15.41) %
Apo B: Mean % change vs placebo (90 % CI) ([1]; 600 mg/day): −26.14 (−32.97, −19.30) ^*** %
Apo E: Mean % change from baseline (90% CI) ([1]; 600 mg/day): 85.48 (65.47, 105.49) %
Apo E: Mean % change vs placebo (90 % CI) ([1]; 600 mg/day): 74.1% and 74.13 (47.95, 100.31) ^*** %
Ratio of apo B/apo AI: Mean % change from baseline (90% CI) ([1]; 600 mg/day): −36.74 (−41.23, −32.25) %
Ratio of apo B/apo AI: Mean % change vs placebo (90 % CI) ([1]; 600 mg/day): −56.50 (−64.39, −48.61) ^*** %
EAUC50 for the HDL-C model (HDL-C and LDL-C; [2]): 4110 ng·h/mL
EAUC50 for the LDL-C model (HDL-C and LDL-C; [2]): 582 (194 to 1810) ng · h/ml
maximum theoretical change from baseline for HDL-C (Emax) (HDL-C and LDL-C; after 14 days of dosing): 126%
maximum theoretical change from baseline for LDL-C (Emax) (HDL-C and LDL-C; after 14 days of dosing): −28.2%
effect on 24-h ambulatory systolic or diastolic blood pressure (healthy subjects): No significant differences
effect on 24-h ambulatory systolic or diastolic blood pressure (healthy subjects; listed as Evacetrapib): did not produce any significant effect
correlation between exposure and blood pressure (Spearman's rank correlation coefficient) (healthy subjects; 600 mg crossover cohort, P = 0.964): 0.00954
Diastolic blood pressure, Day 1 mean (healthy subjects; [3]): 68.27 (64.82, 71.72) mmHg
Systolic blood pressure, Day 1 mean (healthy subjects; [3]): 112.16 (109.12, 115.19) mmHg
Diastolic blood pressure, Difference (comparison with placebo) (healthy subjects; [4]): −2.28 mmHg
Systolic blood pressure, Difference (comparison with placebo) (healthy subjects; [4]): −1.96 mmHg
Diastolic blood pressure, LS mean change (healthy subjects; [5]): 0.60 (−1.45, 2.65) mmHg
Systolic blood pressure, LS mean change (healthy subjects; [5]): −0.27 (−2.64, 2.11) mmHg
Diastolic blood pressure, Day 14 mean (healthy subjects; [6]): 73.72 (70.26, 77.18) mmHg
Systolic blood pressure, Day 14 mean (healthy subjects; [6]): 118.28 (113.78, 122.77) mmHg
